Data: ChEMBL document CHEMBL4316597, “Design, Synthesis, and Biological Evaluation of Itaconic Acid Derivatives as Potential Anti-Influenza Agents” (J Med Chem, 2019)

Experiments:
[1] = system: Influenza A virus; test: Antiviral activity against oseltamivir resistant-Influenza A virus A/TW/7855/09 (H1N1) infected in MDCK cells after 72 hrs by crystal violet-staining based assay; format: functional, organism-based
Procedure, shortened: (§1)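 Cells seeded at 2 × 10^4/well in E10 (DMEM, 10% FBS), 16–24 h at 37 °C/5% CO2, washed with DPBS, then infected at nine-fold TCID50 with or without serial compound concentrations. Influenza is run in MDCK and enterovirus/rhinovirus in RD. Incubated 72 h, fixed in 4% paraformaldehyde, stained with 0.1% crystal violet, and read for cell density. EC50 = 50% CPE inhibition by Reed–Muench; mean ± S.D. of at least three runs.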

[2] = system: Influenza A virus; test: Antiviral activity against oseltamivir resistant-Influenza A virus A/TW/6663/09 (H1N1) infected in MDCK cells after 72 hrs by crystal violet-staining based assay; format: functional, organism-based; procedure, shortened: as §1
[3] = Selectivity ratio of CC50 for MDCK cells to EC50 for oseltamivir resistant-Influenza A virus A/TW/7855/09 (H1N1); format: toxicity; conditions: dog, read-out: Ratio CC50/EC50
Procedure, shortened: (§2)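 MDCK cells (2 × 10^4/well, E10, 16–24 h) infected at nine-fold TCID50 with compound for 72 h, 37 °C, 5% CO2. Cells were fixed in 4% paraformaldehyde and stained with crystal violet; EC50 is from Reed–Muench. For CC50, cells had compound alone for 72 h, then MTT 3 h, DMSO, A570, Reed–Muench. SI = CC50/EC50; three independent experiments.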

[4] = Selectivity ratio of CC50 for MDCK cells to EC50 for oseltamivir resistant-Influenza A virus A/TW/6663/09 (H1N1); format: toxicity; conditions: dog, read-out: Ratio CC50/EC50; procedure, shortened: as §2

C=C(CC(=O)Nc1ccc(F)cc1F)C(=O)Nc1ccc(F)cc1F
EC50 [1]: 2.6 µM | EC50 [2]: 4.83 µM | selectivity ratio [3]: 33 | selectivity ratio [4]: 18
